Assay results gathered from unrelated publications.
Protocols differ between the studies behind these lines.
Target: Protein kinase C eta type (PRKCH, Homo sapiens, UniProt P24723)

SMILES | test | conditions | endpoint | result
Cn1cnc(Br)c1C1=CN(c2ncnc3[nH]cnc23)CCS1 | enzyme activity, inhibitor, radiometric | 50 nM | inhibition | 29.7%
CCN(CC)CCNC(=O)c1c(C)[nH]c(/C=C2\C(=O)Nc3ccc(F)cc32)c1C | enzyme activity, inhibitor | 10 µM | inhibition | 4%
CS(=O)(=O)NCC[C@H](NC(=O)c1cncc2c1cnn2-c1ccc(F)cc1)c1ccnc(S(C)(=O)=O)c1 | cell-free assay, competition with immobilised ligand | 1 µM | remaining binding | 80%
Cn1cncc1C1=CN(c2ncnc3[nH]cnc23)CCS1 | enzyme activity, inhibitor, radiometric | 50 nM | inhibition | 15.8%
COc1cc2ncnc(Nc3ccc(Oc4ccccc4)c(C)c3C)c2cc1OC | enzyme activity, inhibitor | 1 µM | inhibition | 5%
CN1CCN(c2cnc3c(C4CCN(C(=O)c5ccc(OC(F)(F)F)cc5N)CC4)ncnc3c2)CC1 | cell-free assay, competition with immobilised ligand | 1 µM | remaining binding | 86%
CC(C)c1ccc(NC(=O)c2cccs2)c(-c2nc3ccccc3[nH]c2=O)c1 | enzyme activity, inhibitor | 1 µM | activity vs control | 108%
CNC(=O)Nc1ccc2c(c1)[C@@]1(CC2)OC(=O)N(CC(=O)N(Cc2ccc(F)cc2)[C@@H](C)C(F)(F)F)C1=O | cell-free assay, competition with immobilised ligand | 1 µM | remaining binding | 87%
CCCS(=O)(=O)Nc1ccc(F)c(C(=O)c2c[nH]c3ncc(-c4ccc(Cl)cc4)cc23)c1F | enzyme activity, inhibitor | 1 µM | inhibition | < 10%
Cc1ccc(C(=O)Nc2ccc(CN3CCN(C)CC3)c(C(F)(F)F)c2)cc1C#Cc1cnc2cccnn12 | enzyme activity | 23.5 nM | remaining activity | 91%
O=C(Nc1cnn(-c2csc(C(=O)NC3COC3)c2)c1)Nc1ccccc1Cl | enzyme activity, inhibitor | 5 µM | remaining activity | 103%
CCS(=O)(=O)c1cc2cc(C[C@](O)(CC(C)(C)c3ccc(F)cc3C(N)=O)C(F)(F)F)[nH]c2cn1 | cell-free assay, competition with immobilised ligand | 1 µM | remaining binding | 94%
Cc1sc(C(=O)NC2COC2)cc1-n1cc(NC(=O)Nc2c(F)cccc2Cl)cn1 | enzyme activity, inhibitor | 10 µM | remaining activity | 91.6%
CC(C)(O)[C@H]1CC[C@H](Nc2ccc3ncc(-c4cccc(C(F)(F)F)c4)n3n2)CC1 | enzyme activity, inhibitor | 1 µM | remaining activity | 97.2%
CCCOc1ccc(OC)c(F)c1C(=O)c1ccc(C(=O)N[C@@H]2CNC[C@H]2NC(=O)c2ccc3[nH]ncc3c2)cc1 | enzyme activity, inhibitor | 10 µM | remaining activity | 16%
C[C@@H]1CCN(c2nccc(-c3cnn4ncccc34)n2)C1 | binding | 1 µM | remaining binding | 83%
CCCOc1ccc([C@H]2[C@H](C(=O)O)[C@@H](c3ccc4c(c3)OCO4)CN2CC(=O)Nc2c(CC)cccc2CC)cc1 | cell-free assay, competition with immobilised ligand | 1 µM | remaining binding | 100%
Cc1cc(NC(=O)c2cccc3cc(-c4cccc5[nH]nc(N)c45)ccc23)ccc1F | enzyme activity, inhibitor | 0.1 µM | activity vs control | 109%
Cc1cnc(NC2CCOCC2)nc1-n1cnc(C(=O)NC(CN)c2cc(F)cc(Cl)c2)c1 (stereo not shown) | enzyme activity, inhibitor, radiometric | 1 µM | remaining activity | 100%
